Measured values taken from ChEMBL document CHEMBL1255198, “Expanding the diversity of allosteric bcr-abl inhibitors” (J Med Chem, 2010).

Assay: Inhibition of Bcr-Abl E255K mutant in mouse BA/F3 cells assessed as cell growth inhibition
Details: BaF3
Compound NS(=O)(=O)c1ccc(-c2cc(Nc3ccc(OC(F)(F)F)cc3)ncn2)cc1 has an EC50 of 0.31 µM. CS(=O)(=O)Nc1ccc(-c2cc(Nc3ccc(OC(F)(F)F)cc3)ncn2)cc1 showed an EC50 of 0.36 µM. For O=C(NCCO)c1cccc(-c2cc(Nc3ccc(OC(F)(F)F)cc3)ncn2)c1, the EC50 was 0.58 µM. FC(F)(F)Oc1ccc(Nc2cc(-c3cn[nH]c3)ncn2)cc1 gave an EC50 of 0.52 µM. Work on CN1CCN(C(=O)c2cc3c(Nc4ccc(OC(F)(F)F)cc4)ncnc3s2)CC1 yielded an EC50 of 1.33 µM. In the case of FC(F)(F)Oc1ccc(Nc2ncnc3c2ccn3CCN2CCOCC2)cc1, the EC50 is reported as 1.22 µM. With OCCn1ncc2c(Nc3ccc(OC(F)(F)F)cc3)ncnc21 the EC50 was 1.61 µM. For CC(C)(C)n1ncc2c(Nc3ccc(OC(F)(F)F)cc3)ncnc21, the EC50 was 0.5 µM. Compound NC(=O)c1cccc(-c2cc(Nc3ccc(OC(F)(F)F)cc3)ncn2)c1 has an EC50 of 0.6 µM.

Assay: Cytotoxicity against mouse BA/F3 cells
Type: cell-based
Details: BaF3
Method in brief: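 Parental IL-3-dependent murine Ba/F3 cells grown at 37 °C, 5% CO₂ in RPMI 1640 with 10% FBS, 1% L-glutamine and 10% WEHI-conditioned medium as IL-3 source. Growth after 48 h read by CellTiter-Glo luminescence.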
For FC(F)(F)Oc1ccc(Nc2cc(NCCN3CCOCC3)ncn2)cc1, the EC50 was over 10 µM. Compound Fc1ccc(Nc2cc(-c3ccncc3)ncn2)cc1 has an EC50 of over 10 µM. For Cc1ccc(C(=O)Nc2cccc(C(F)(F)F)c2)cc1NC(=O)c1cc2c(Nc3ccc(OC(F)(F)F)cc3)ncnc2s1, the EC50 was 8.9 µM. Compound CS(=O)(=O)c1cccc(-c2cc(Nc3ccc(OC(F)(F)F)cc3)ncn2)c1 has an EC50 of over 10 µM. Work on Nc1cccc(-c2cc(Nc3ccc(OC(F)(F)F)cc3)ncn2)c1 yielded an EC50 of over 10 µM. Compound FC(F)(F)c1ccc(Nc2cc(-c3ccncc3)ncn2)cn1 has an EC50 of over 10 µM. FC(F)(F)Oc1ccc(Nc2ncnc(NCCN3CCOCC3)n2)cc1 gave an EC50 of over 10 µM. With FC(F)(F)Oc1ccc(Nc2ncnc3nn(Cc4cccnc4)cc23)cc1 the EC50 was over 10 µM. NS(=O)(=O)c1ccc(-c2cc(Nc3ccc(OC(F)(F)F)cc3)ncn2)cc1 gave an EC50 of over 10 µM. CS(=O)(=O)Nc1ccc(-c2cc(Nc3ccc(OC(F)(F)F)cc3)ncn2)cc1 gave an EC50 of 2.21 µM. Work on COC(=O)c1cc2c(Nc3ccc(OC(F)(F)F)cc3)ncnc2s1 yielded an EC50 of over 10 µM. In the case of OCc1cc2c(Nc3ccc(OC(F)(F)F)cc3)ncnc2s1, the EC50 is reported as over 10 µM. Compound O=C(O)c1cc2c(Nc3ccc(OC(F)(F)F)cc3)ncnc2s1 has an EC50 of over 10 µM. With O=C(NCCO)c1cccc(-c2cc(Nc3ccc(OC(F)(F)F)cc3)ncn2)c1 the EC50 was over 10 µM. Compound O=C(NCCN1CCOCC1)c1cccc(-c2cc(Nc3ccc(OC(F)(F)F)cc3)ncn2)c1 has an EC50 of over 10 µM. O=C(NCCO)c1cc2c(Nc3ccc(OC(F)(F)F)cc3)ncnc2s1 gave an EC50 of over 10 µM. For CCNC(=O)c1cc2c(Nc3ccc(OC(F)(F)F)cc3)ncnc2s1, the EC50 was over 10 µM. CNC(=O)c1cccc(-c2cc(Nc3ccc(OC(F)(F)F)cc3)ncn2)c1 gave an EC50 of over 10 µM. In the case of O=C(c1cccc(-c2cc(Nc3ccc(OC(F)(F)F)cc3)ncn2)c1)N1CCOCC1, the EC50 is reported as over 10 µM. With O=C(c1cc2c(Nc3ccc(OC(F)(F)F)cc3)ncnc2s1)N1CCNCC1 the EC50 was 4.07 µM. In the case of O=C(c1cc2c(Nc3ccc(OC(F)(F)F)cc3)ncnc2s1)N1CCN(N2CCCC2)CC1, the EC50 is reported as 5.77 µM. Work on FC(F)(F)Oc1ccc(Nc2cc(-c3cn[nH]c3)ncn2)cc1 yielded an EC50 of over 10 µM. Compound Cn1cc(-c2cc(Nc3ccc(OC(F)(F)F)cc3)ncn2)cn1 has an EC50 of over 10 µM. In the case of CC(C)Cn1cc(-c2cc(Nc3ccc(OC(F)(F)F)cc3)ncn2)cn1, the EC50 is reported as over 10 µM. CN1CCN(C(=O)c2cc3c(Nc4ccc(OC(F)(F)F)cc4)ncnc3s2)CC1 showed an EC50 of 2.69 µM. For O=C(c1cc2c(Nc3ccc(OC(F)(F)F)cc3)ncnc2s1)N1CCC(O)CC1, the EC50 was over 10 µM. In the case of Cc1c(-c2cc(Nc3ccc(OC(F)(F)F)cc3)ncn2)cnn1-c1ccccc1, the EC50 is reported as over 10 µM. In the case of Cc1nn(C)c(C)c1-c1cc(Nc2ccc(OC(F)(F)F)cc2)ncn1, the EC50 is reported as over 10 µM. Compound FC(F)(F)Oc1ccc(Nc2ncnc3[nH]ccc23)cc1 has an EC50 of over 10 µM. In the case of Cn1ccc2c(Nc3ccc(OC(F)(F)F)cc3)ncnc21, the EC50 is reported as over 10 µM. For FC(F)(F)Oc1ccc(Nc2ncnc3c2ccn3CCN2CCOCC2)cc1, the EC50 was over 10 µM. In the case of FC(F)(F)Oc1ccc(Nc2cc(-c3cnn(Cc4cccnc4)c3)ncn2)cc1, the EC50 is reported as over 10 µM. FC(F)(F)Oc1ccc(Nc2cc(-c3cccc4[nH]ccc34)ncn2)cc1 showed an EC50 of 3.79 µM. COc1ccc(Cn2ccc3c(Nc4ccc(OC(F)(F)F)cc4)ncnc32)cc1 gave an EC50 of over 10 µM. In the case of COCCCNC(=O)CCn1ccc2c(Nc3ccc(OC(F)(F)F)cc3)ncnc21, the EC50 is reported as over 10 µM. FC(F)(F)Oc1ccc(Nc2cc(-c3ccc4[nH]ccc4c3)ncn2)cc1 gave an EC50 of over 10 µM. FC(F)(F)Oc1ccc(Nc2cc(-c3ccnc4[nH]ccc34)ncn2)cc1 showed an EC50 of 6.85 µM. NC(=O)CCn1ccc2c(Nc3ccc(OC(F)(F)F)cc3)ncnc21 gave an EC50 of over 10 µM. With OCCn1ncc2c(Nc3ccc(OC(F)(F)F)cc3)ncnc21 the EC50 was over 10 µM. CCn1ncc2c(Nc3ccc(OC(F)(F)F)cc3)ncnc21 showed an EC50 of over 10 µM. Compound Cc1nc(-c2cc(Nc3ccc(OC(F)(F)F)cc3)ncn2)cs1 has an EC50 of over 10 µM. In the case of CN(c1ccc(OC(F)(F)F)cc1)c1cc(NCCN2CCOCC2)ncn1, the EC50 is reported as over 10 µM. Compound CCCn1ncc2c(Nc3ccc(OC(F)(F)F)cc3)ncnc21 has an EC50 of 6.6 µM. FC(F)(F)Oc1ccc(Nc2ncnc3c2cnn3C2CCCCC2)cc1 showed an EC50 of 9.3 µM. For COc1ccc(Nc2cc(NCCN3CCOCC3)ncn2)cc1, the EC50 was over 10 µM. FC(F)(F)Oc1cccc(Nc2cc(NCCN3CCOCC3)ncn2)c1 showed an EC50 of over 10 µM. Work on NC(=O)Cn1ncc2c(Nc3ccc(OC(F)(F)F)cc3)ncnc21 yielded an EC50 of 3.3 µM. In the case of FC(F)(F)Oc1ccc(Nc2ncnc3c2cnn3Cc2ccccc2)cc1, the EC50 is reported as over 10 µM. Work on FC(F)(F)Oc1ccc(Oc2cc(NCCN3CCOCC3)ncn2)cc1 yielded an EC50 of over 10 µM. Compound FC(F)(F)Oc1ccc(-c2cc(NCCN3CCOCC3)ncn2)cc1 has an EC50 of over 10 µM. FC(F)(F)Oc1ccc(Nc2ncnc3c2cnn3Cc2cccnc2)cc1 gave an EC50 of over 10 µM. With NC(=O)c1ccc(Cn2ncc3c(Nc4ccc(OC(F)(F)F)cc4)ncnc32)cc1 the EC50 was over 10 µM. Work on FC(F)(F)Oc1ccc(Nc2cc(NCCCN3CCOCC3)ncn2)cc1 yielded an EC50 of over 10 µM. FC(F)(F)Oc1ccc(Nc2cc(N3CCOCC3)ncn2)cc1 gave an EC50 of over 10 µM. Work on FC(F)(F)c1ccc(Nc2cc(NCCN3CCOCC3)ncn2)cc1 yielded an EC50 of over 10 µM. In the case of FC(F)(F)Oc1ccc(CNc2cc(NCCN3CCOCC3)ncn2)cc1, the EC50 is reported as over 10 µM. FC(F)(F)Oc1ccc(Nc2ncnc3c2cnn3CC2CCOC2)cc1 (stereo not drawn) gave an EC50 of over 10 µM. Work on CC(C)(C)n1ncc2c(Nc3ccc(OC(F)(F)F)cc3)ncnc21 yielded an EC50 of 7.3 µM. With FC(F)(F)Oc1ccc(Nc2cc(-n3ccnc3)ncn2)cc1 the EC50 was over 10 µM. NC(=O)c1cccc(Oc2cc(Nc3ccc(OC(F)(F)F)cc3)ncn2)c1 gave an EC50 of over 10 µM. In the case of Cc1c(NCCN2CCOCC2)ncnc1Nc1ccc(OC(F)(F)F)cc1, the EC50 is reported as over 10 µM. Cc1nc(NCCN2CCOCC2)cc(Nc2ccc(OC(F)(F)F)cc2)n1 showed an EC50 of 1.11 µM. FC(F)(F)Oc1ccc(Nc2ncnc3c2cnn3Cc2ccncc2)cc1 gave an EC50 of over 10 µM. Compound Cc1nc(C)c(Cn2ncc3c(Nc4ccc(OC(F)(F)F)cc4)ncnc32)s1 has an EC50 of over 10 µM. Compound NC(=O)c1cccc(Nc2cc(Nc3ccc(OC(F)(F)F)cc3)ncn2)c1 has an EC50 of over 10 µM. For FC(F)(F)Oc1ccc(Nc2nccc(NCCN3CCOCC3)n2)cc1, the EC50 was over 10 µM. Work on FC(F)(F)Oc1ccc(Nc2ccnc(NCCN3CCOCC3)n2)cc1 yielded an EC50 of over 10 µM. In the case of FC(F)(F)Oc1ccc(Nc2ncnc3[nH]ncc23)cc1, the EC50 is reported as over 10 µM. In the case of OCCn1cc2c(Nc3ccc(OC(F)(F)F)cc3)ncnc2n1, the EC50 is reported as over 10 µM. Work on CCn1cc2c(Nc3ccc(OC(F)(F)F)cc3)ncnc2n1 yielded an EC50 of over 10 µM. In the case of NC(=O)c1ccc(-c2cc(Nc3ccc(OC(F)(F)F)cc3)ncn2)cc1, the EC50 is reported as over 10 µM. In the case of NC(=O)c1ccccc1-c1cc(Nc2ccc(OC(F)(F)F)cc2)ncn1, the EC50 is reported as over 10 µM. For FC(F)(F)Oc1ccc(Nc2cncc(NCCN3CCOCC3)n2)cc1, the EC50 was over 10 µM. Compound FC(F)(F)Oc1ccc(Nc2ccc(NCCN3CCOCC3)nn2)cc1 has an EC50 of over 10 µM. CCCn1cc2c(Nc3ccc(OC(F)(F)F)cc3)ncnc2n1 gave an EC50 of over 10 µM. Work on FC(F)(F)Oc1ccc(Nc2ncnc3nn(C4CCCCC4)cc23)cc1 yielded an EC50 of over 10 µM. With NS(=O)(=O)c1cccc(-c2cc(Nc3ccc(OC(F)(F)F)cc3)ncn2)c1 the EC50 was over 10 µM. In the case of FC(F)(F)Oc1ccc(Nc2cc(-c3ccncc3)ncn2)cc1, the EC50 is reported as over 10 µM. For CN(c1ccc(OC(F)(F)F)cc1)c1cc(-c2ccncc2)ncn1, the EC50 was over 10 µM. Work on COc1ccc(Nc2cc(-c3ccncc3)ncn2)cc1 yielded an EC50 of over 10 µM. FC(F)(F)c1ccc(Nc2cc(-c3ccncc3)ncn2)cc1 gave an EC50 of over 10 µM. With NC(=O)Cn1cc2c(Nc3ccc(OC(F)(F)F)cc3)ncnc2n1 the EC50 was over 10 µM. In the case of FC(F)(F)Oc1ccc(Nc2ncnc3nn(Cc4ccccc4)cc23)cc1, the EC50 is reported as over 10 µM. With NC(=O)c1cccc(-c2cc(Nc3ccc(OC(F)(F)F)cc3)ncn2)c1 the EC50 was over 10 µM.
